Measured values reported in ChEMBL document CHEMBL1155041, “Discovery of N-(2-aminophenyl)-4-[(4-pyridin-3-ylpyrimidin-2-ylamino)methyl]benzamide (MGCD0103), an orally active histone deacetylase inhibitor” (J Med Chem, 2008).
Counter-ions that a name gives are not always drawn. Values belong to the compound of their own block, whether it stands above or below them. Activity calls are given as the source filed them. The rule behind the calls is not given here.

Key:
[1] = system: SW48; test: Antitumor activity against human SW48 cells xenografted in CD1 nude mouse at 120 mg/kg/day, po; type: functional; conditions: read-out: TGI
In short: (§1)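 Tumors were started from about 2 million cells injected sc into the flank of female CD-1 nude mice aged 8-10 weeks, then serially passaged at least three times. About 30 mg fragments were implanted sc under anesthesia. Dosing was oral, daily, as a solution in PBS acidified with 0.1 N HCl. Tumor volume and body weight were measured three times weekly for ≥2 weeks, with 6-8 animals per group and Student's t-test.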

[2] = system: SW48; test: Antitumor activity against human SW48 cells xenografted in CD1 nude mouse at 90 mg/kg/day, po; type: functional; conditions: read-out: TGI; in short: as §1
[3] = system: SW48; test: Antitumor activity against human SW48 cells xenografted in CD1 nude mouse at 60 mg/kg/day, po; type: functional; conditions: read-out: TGI; in short: as §1
[4] = system: HCT-116; test: Induction of apoptosis in HCT116 cells at 1 uM; type: functional, cell-based; conditions: Homo sapiens
In short: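 Apoptosis was measured in HCT116 cells with a cell-death detection ELISA (nucleosome release), read at 405 nm with a 490 nm reference. Scored positive/negative at 1 µM.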

[5] = system: DU-145; test: Antiproliferative activity against human Du145 cells after 72 hrs by MTT assay; type: functional, cell-based; conditions: DU-145, 72 h
In short: (§2)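 Cells (HMEC from a commercial source, others from ATCC) cultured per vendor instructions, exposed to a range of concentrations for 72 h at 37 °C, 5% CO2. MTT at 0.5 mg/mL final for 4 h, then DMF/SDS solubilization overnight, absorbance at 570 nm with 630 nm reference. OD converted to cell number via a growth curve. IC50 is the concentration giving 50% of DMSO-control cell number. At least three independent experiments.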

[6] = system: T-24; test: Induction of H3 histone acetylation in human T24 cells relative to MS275; type: functional, cell-based
In short: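 Histones were acid-extracted (H2SO4, then acetone precipitation) from treated cells. In the ELISA, 2 µg of histones went onto anti-histone-coated plates and were probed with anti-acetyl-H3 (1:1000). Signal was normalized to total H3 measured on 0.5 µg with anti-H3.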

[7] = Oral bioavailability in CD1 mouse at 2.5 to 15 mg/kg; type: ADME, organism-based; conditions: in vivo
In short: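 Female CD-1 mice dosed iv 2.5-15 mg/kg and orally 2.5-15 mg/kg. Both routes used 0.05-0.1 N HCl in saline. Plasma collected at various time points and analysed by HPLC-MS/MS. Bioavailability taken from oral versus iv exposure.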

[8] = Tmax in Sprague-Dawley rat at 2.5 to 50 mg/kg, po; type: ADME, organism-based; parameters: dose 2.5-50 mg/kg, route oral; conditions: in vivo
In short: (§3)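 Female CD-1 mice, female Sprague-Dawley rats and male beagle dogs were dosed iv or orally. Vehicles: mice, 0.05-0.1 N HCl in saline for both routes. Rats, 0.02-0.1 N HCl in saline iv; for po, HCl/saline with 0.5% HPMC and 0.01% Tween-80, or 0.5% CMC in 50 mM acetate pH 4.0. Dogs, HCl/saline with 40% PEG400 iv; for po, HCl/saline ±PEG400 or 0.5% hydroxyethylcellulose in pH 4.0 acetate. Plasma was collected over time and analyzed by LC-MS/MS.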

[9] = system: A-431; test: Antitumor activity against human A431 cells xenografted in CD1 nude mouse at 60 mg/kg/day, po; type: functional; conditions: read-out: TGI; in short: as §1
[10] = system: Rattus norvegicus; test: Cmax in Sprague-Dawley rat at 2.5 to 50 mg/kg, po; type: ADME, organism-based; parameters: dose 2.5-50 mg/kg, route oral; conditions: in vivo; in short: as §3
[11] = Volume of distribution at steady state in Sprague-Dawley rat at 2.5 to 5 mg/kg, iv and 2.5 to 50 mg/kg, po; type: ADME, organism-based; conditions: in vivo, read-out: Vdss; in short: as §3
[12] = system: A-431; test: Antitumor activity against human A431 cells xenografted in CD1 nude mouse at 90 mg/kg/day, po; type: functional; conditions: read-out: TGI; in short: as §1
[13] = system: A549; test: Antiproliferative activity against human A549 cells after 72 hrs by MTT assay; conditions: A549, 72 h
[14] = molecular target: T1, Histone deacetylase 11 (Homo sapiens, UniProt Q96DB2); test: Inhibition of human recombinant HDAC11 homogeneous fluorescence release assay
T1 sequence (Q96DB2 whole entry): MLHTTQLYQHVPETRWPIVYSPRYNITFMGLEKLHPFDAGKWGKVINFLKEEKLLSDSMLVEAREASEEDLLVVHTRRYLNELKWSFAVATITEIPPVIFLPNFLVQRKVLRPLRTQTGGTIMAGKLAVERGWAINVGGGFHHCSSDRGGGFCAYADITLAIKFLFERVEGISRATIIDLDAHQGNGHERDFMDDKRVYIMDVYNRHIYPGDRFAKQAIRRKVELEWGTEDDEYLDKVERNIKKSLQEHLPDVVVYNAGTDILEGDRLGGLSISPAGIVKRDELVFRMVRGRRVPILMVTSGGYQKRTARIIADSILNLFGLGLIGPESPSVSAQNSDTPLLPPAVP
In short: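 Boc-Lys(ε-Ac)-AMC substrate then added at 37 °C, with isotype-specific substrate level and time. Trypsin 20 min at RT releases fluorophore, read ex 360/em 470 nm. IC50 from dose-response curves, 6-21 independent experiments.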

[15] = Half life in Beagle dog at 10 mg/kg, iv; type: ADME, organism-based, Canis lupus familiaris; parameters: dose 10 mg/kg, route intravenous; conditions: in vivo; in short: as §3
[16] = Oral bioavailability in Beagle dog at 7 to 30 mg/kg; type: ADME, organism-based, Canis lupus familiaris; conditions: in vivo; in short: as §3
[17] = system: HCT-116; test: Induction of p21cip/waf1 protein expression in human HCT116 cells relative to MS275; type: functional, cell-based
[18] = Oral bioavailability in Sprague-Dawley rat at 2.5 to 50 mg/kg; type: ADME, organism-based; conditions: in vivo
In short: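 Female Sprague-Dawley rats dosed iv 2.5-5 mg/kg in 0.02-0.1 N HCl/saline. Oral doses of 2.5-50 mg/kg were given either in 0.02-0.1 N HCl/saline with 0.5% HPMC and 0.01% Tween-80, or in 0.5% CMC in 50 mM acetate pH 4.0. Plasma sampled at various time points and analysed by HPLC-MS/MS.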

[19] = Clearance in Beagle dog at 10 mg/kg, iv and 7 to 30 mg/kg, po; type: ADME, organism-based, Canis lupus familiaris; conditions: in vivo; in short: as §3
[20] = system: A549; test: Antitumor activity against human A549 cells xenografted in CD1 nude mouse at 60 mg/kg/day, po; type: functional; conditions: read-out: TGI; in short: as §1
[21] = Half life in Sprague-Dawley rat at 2.5 to 5 mg/kg, iv; type: ADME, organism-based; parameters: dose 2.5-5 mg/kg, route intravenous; conditions: in vivo; in short: as §3
[22] = system: Canis familiaris; test: Cmax in Beagle dog at 7 to 30 mg/kg, po; type: ADME, organism-based, Canis lupus familiaris; parameters: dose 7-30 mg/kg, route oral; conditions: in vivo; in short: as §3
[23] = system: HCT-116; test: Antiproliferative activity against human HCT116 cells after 72 hrs by MTT assay; conditions: HCT-116, 72 h
[24] = system: A549; test: Antitumor activity against human A549 cells xenografted in CD1 nude mouse at 40 mg/kg/day, po; type: functional; conditions: read-out: TGI; in short: as §1
[25] = system: Mus musculus; test: Volume of distribution in CD1 mouse at 2.5 to 15 mg/kg, iv and po; type: ADME, organism-based; parameters: dose 2.5-15 mg/kg, route oral; conditions: in vivo; in short: as §3
[26] = system: DU-145; test: Antitumor activity against human DU145 cells xenografted in CD1 nude mouse at 40 mg/kg/day, po; type: functional; conditions: read-out: TGI; in short: as §1
[27] = system: Mus musculus; test: Cmax in CD1 mouse at 2.5 to 15 mg/kg, po; type: ADME, organism-based; parameters: dose 2.5-15 mg/kg, route oral; conditions: in vivo; in short: as §3
[28] = system: DU-145; test: Antitumor activity against human DU145 cells xenografted in CD1 nude mouse at 80 mg/kg; type: functional; conditions: read-out: TGI; in short: as §1
[29] = system: HCT-116; test: Cell cycle arrest in human HCT116 cells assessed as accumulation at G2/M phase; type: functional, cell-based
In short: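 Cells treated for 16 h, fixed in 70% ethanol at -20 °C, RNase-treated and stained with propidium iodide (50 µg/mL). DNA content measured by flow cytometry to score G2/M accumulation. EC50 derived.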

[30] = Half life in CD1 mouse at 2.5 to 15 mg/kg, iv; type: ADME, organism-based; parameters: dose 2.5-15 mg/kg, route intravenous; conditions: in vivo; in short: as §3
[31] = system: DU-145; test: Antitumor activity against human DU145 cells xenografted in CD1 nude mouse at 70 mg/kg/day, po; type: functional; conditions: read-out: TGI; in short: as §1
[32] = system: HMEC; test: Antiproliferative activity against HMEC after 72 hrs by MTT assay; type: functional, cell-based; conditions: Homo sapiens; in short: as §2
[33] = Clearance in Sprague-Dawley rat at 2.5 to 5 mg/kg, iv and 2.5 to 50 mg/kg, po; type: ADME, organism-based; conditions: in vivo; in short: as §3
[34] = Tmax in CD1 mouse at 2.5 to 15 mg/kg, po; type: ADME, organism-based; parameters: dose 2.5-15 mg/kg, route oral; conditions: in vivo; in short: as §3
[35] = Volume of distribution at steady state in Beagle dog at 10 mg/kg, iv and 7 to 30 mg/kg, po; type: ADME, organism-based, Canis lupus familiaris; conditions: in vivo, read-out: Vdss; in short: as §3
[36] = Tmax in Beagle dog at 7 to 30 mg/kg, po; type: ADME, organism-based, Canis lupus familiaris; parameters: dose 7-30 mg/kg, route oral; conditions: in vivo; in short: as §3

Compound: Nc1ccccc1NC(=O)c1ccc(CNc2nccc(-c3cccnc3)n2)cc1 [MOCETINOSTAT DIHYDROBROMIDE]
inhibition in vivo at 120 mg/kg/day [1]: 93%
inhibition in vivo at 90 mg/kg/day [2]: 70%
inhibition in vivo at 60 mg/kg/day [3]: 64%

Compound: Nc1ccccc1NC(=O)c1ccc(CNc2nccc(-c3cccnc3)n2)cc1
Activity [4]: Active

IC50 [5]: 670 nM
EC50 [6]: 1380 nM
bioavailability [7]: 12%
Tmax [8]: 35.4 min
Cmax normalised [10]: 0.3 µM/mg/kg
Vd [11]: 0.91 L/kg
IC50 [13]: 900 nM
IC50 [14]: 590 nM
half-life [15]: 78 min
bioavailability [16]: 1%
EC50 [17]: 450 nM
bioavailability [18]: 47%
clearance [19]: 33.3 mL/min/kg
half-life [21]: 42 min
Cmax normalised [22]: 0.0029 µM/mg/kg
IC50 [23]: 290 nM
Vdss [25]: 0.35 L/kg
Cmax normalised [27]: 0.086 µM/mg/kg
EC50 [29]: < 1000 nM
half-life [30]: 36 min
clearance [33]: 28.3 mL/min/kg
Tmax [34]: 15 min
Vd [35]: 0.8 L/kg
Tmax [36]: 17.4 min
Compound: Nc1ccccc1NC(=O)c1ccc(CNc2nccc(-c3cccnc3)n2)cc1 [MOCETINOSTAT]
inhibition in vivo at 60 mg/kg/day [9]: 30%
inhibition in vivo at 90 mg/kg/day [12]: 64%
inhibition in vivo at 60 mg/kg/day [20]: 73%
inhibition in vivo at 40 mg/kg/day [24]: 56%
inhibition in vivo at 40 mg/kg/day [26]: 4%
inhibition in vivo at 80 mg/kg [28]: 82%
inhibition in vivo at 70 mg/kg/day [31]: 47%
IC50 [32]: 20000 nM
